# A selection: hits, their analogues and other compounds. The true share with any hit is near 9.3%.
# D1 allo mod: D1 dopamine receptor (human) allosteric modulation. P21728. hit rate 5.9% among 58,000. AID 641. B-score at 10 µM. HEK293 D1, CRE-luciferase, dopamine EC30 potentiation; actives deviate in either direction;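 active means luminescence count or its row- and column-corrected plate score outside the 99.7% band of the plate's sample wells, on either side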
# DAT uptake mod: human DAT dopamine uptake with cocaine, either direction; Q01959; hit rate 1.3% among 110,000; B-score at 10 µM; LLC-PK1 hDAT cells, [14C]-dopamine uptake with cocaine IC80; actives deviate in either direction;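 active means Z score or B-score, a plate-position-corrected score, falls beyond the plate's 99.7% confidence bounds, in either direction; inactive means both scores lie inside the 99.7% bounds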;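 further: scored against the spread of the other compound wells on the same plate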
# Target sequence (Q01959 whole entry, looked up): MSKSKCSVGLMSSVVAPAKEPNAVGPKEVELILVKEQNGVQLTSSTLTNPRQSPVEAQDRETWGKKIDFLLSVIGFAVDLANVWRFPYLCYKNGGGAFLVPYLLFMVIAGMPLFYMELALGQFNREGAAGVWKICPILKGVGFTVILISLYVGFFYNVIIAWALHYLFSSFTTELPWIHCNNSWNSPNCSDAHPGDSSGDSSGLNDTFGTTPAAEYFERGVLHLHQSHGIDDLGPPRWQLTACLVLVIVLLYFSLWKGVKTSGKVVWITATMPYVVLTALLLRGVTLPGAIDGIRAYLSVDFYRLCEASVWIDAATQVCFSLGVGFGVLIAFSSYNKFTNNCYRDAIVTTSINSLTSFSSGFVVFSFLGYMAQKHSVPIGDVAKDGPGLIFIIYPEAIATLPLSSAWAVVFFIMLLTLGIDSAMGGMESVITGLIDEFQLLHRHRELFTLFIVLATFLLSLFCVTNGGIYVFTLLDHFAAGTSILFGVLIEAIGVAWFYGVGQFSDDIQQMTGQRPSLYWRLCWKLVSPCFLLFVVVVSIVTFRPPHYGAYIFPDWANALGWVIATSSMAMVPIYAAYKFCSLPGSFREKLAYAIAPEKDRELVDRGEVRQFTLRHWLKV
# PostGolgi yeast: growth inhibition of a yeast mutant, post-Golgi transport screen. hit rate 0.9% among 98,000. post-Golgi transport phenotypic cell assay. inhibition, % at 10 µM. AID 739;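 further: yeast cells grown in 1536-well plates; yeast grown about 18 h at 30C before absorbance read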
# tolC growth inh: growth inhibitors of E. coli BW25113 tolC mutant; OD615; growth inhibition, % at 10 µM (by protocol); hit rate 2.2% among 65,000;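 active means growth inhibition at or above a cutoff equal to the mean over every tested compound plus 3 SD, cut at about 60% in these data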;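 further: growth measured after 20 h incubation at 37 °C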
#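 test system = E. coli BW25113 ΔtolC::kan bacteria | medium = LB with kanamycin 50 µg/mL | signal = OD at 615 nm | schedule = 37 °C, 20 h exposure | evaluation = % inhibition of E. coli growth | compound dosing = one dose of 10 µM final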
# Ecoli WT expand: E. coli BW25113 growth inhibition, expanded screen; OD600 absorbance; growth inhibition, % at 100 µM; hit rate 0.15% among 98,000; AID 710;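 active means growth inhibition above about 50% at one test dose, limit read from the data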;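 further: growth measured after 20 h incubation at 37 °C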
# PostGolgi ctrl: yeast control strain growth, post-Golgi counter-screen. efflux-deficient yeast background strain, growth absorbance A615, 16 h. inhibition, % at 10 µM. hit rate 5% among 98,000
# * = called active by the depositor; . = no result shown. Unless noted, no stated cut-off is given here; in the data, active means inhibition above about 30%; inactive means the rest.
SMILES,D1 allo mod,DAT uptake mod,PostGolgi yeast,tolC growth inh,Ecoli WT expand,PostGolgi ctrl
Cc1ccc2[nH]c3c(N4CCOCC4)ncnc3c2c1,-0.32,-0.093,-2,15,11,6
CCNc1nc(NC(C)C)nc(SCCOc2ccc(C)cc2)n1,.,-0.35,4,.,-5,31*
CC(C)(C)N=C1NC(=NC(C)(C)C)c2ccccc21,-5.3*,-0.56,-2,57,5,9
O=C(Nc1ccccc1N1CCCCC1)c1ccco1,.,-0.2,2,.,11,33*
COc1ccc(CC(=O)Nc2cccc(-c3nnc(-c4cccc(C)c4)o3)c2)cc1OC,-2.7*,3.1*,3,1,1,13
Cc1cccc(OCCCCCn2ccnc2)c1,-0.52,0.6,-6,12,21,3
c1coc(-c2nnc3sc(Cc4cccs4)nn23)c1,.,1.7,21,9,9,2
C[C@H](c1ccccc1)n1nnc(COCc2ccccc2)c1C#CCOCc1ccccc1,.,0.61,.,.,.,.
COc1ccc(-c2cn3c(n2)CCC3)cc1,.,1.2,-4,-12,10,4
Cn1c(Cl)c(/C=N/OC(=O)c2cccc(Cl)c2)c2ccccc21,.,0.006,-10,.,-5,1
O=C(Cn1nnc(-c2ccc(Cl)cc2)n1)NC1CC2CCC1C2 (stereo not drawn),.,-0.6,37*,12,-8,15
COc1ccc(C(=O)N2CCN(c3nc4cc(C)ccc4cc3C#N)CC2)c(OC)c1,0.18,0.8,0,15,-11,25
O=C(NCCN1CCN(c2ccccc2)CC1)c1cccn2c(=O)c3cc(Cl)ccc3nc12,0.87,-0.51,7,14,3,68*
CCn1cc(/C=N/NC(=O)c2ccc(C#N)cc2F)c2ccccc21,.,1.9,1,.,7,2
O=C(Nc1nnc(C(F)(F)F)s1)c1cccnc1,-1.6,-1.5,4,8,-12,0
COCCN1C(=O)N[C@@H](c2ccco2)C(C(C)=O)=C1C,.,0.37,.,.,.,.
Cc1noc(C)c1COc1ccc(C(=O)NCc2ccccn2)cc1,-0.08,-0.83,7,0,4,7
Cc1ccc(NC(=S)c2nc3ccccc3[nH]2)cc1,.,1.4,2,.,6,51*
Cc1nn(Cc2ccccc2Cl)c(C)c1NC(=O)c1noc2c1CCCCC2,-0.63,0.98,-8,65*,-6,9
CCCOc1ccc(-c2nnc(-c3ccco3)o2)cc1,-4.7*,1.2,2,15,1,-1
Cc1csc(NC(=O)c2cc3c(s2)CCCC3)n1,.,3.2*,12,.,21,10
Cc1cccc(-n2ncc3c(NC(C)C)ncnc32)c1,-3.6*,1.1,-2,-15,1,-6
O=C(Cn1cnc2c(nnn2Cc2ccccc2F)c1=O)NCc1ccco1,-0.45,.,-4,3,-2,-3
COc1c(OC(C)=O)ccc(/C=C/c2ccc3ccccc3n2)c1[N+](=O)[O-],.,0.64,-2,.,-16,73*
C=CCN(C/C(=N\O)c1sc(C(=O)OCC)nc1C)c1cccc(Br)c1,.,-1,.,.,.,.
SMILES,D1 allo mod,DAT uptake mod,PostGolgi yeast,tolC growth inh,Ecoli WT expand,PostGolgi ctrl
Cc1cc(C)nc(SCc2nnc(SCC(=O)N3CCCc4ccccc43)o2)n1,-0.0028,3.3*,-7,11,6,14
Cc1occc1C(=O)Nc1cccc2ccccc12,-2.7,-0.16,-7,32,5,14
COc1ccc2nc(NC(=O)C3COc4ccccc4O3)sc2c1 (stereo not drawn),-4.8*,-0.52,4,93*,-9,36*
CC1(O)N(Cc2ccccc2)C(=O)OC12CCCCC2 (stereo not drawn),-0.45,0.51,-5,-2,2,46*
Cc1ccc(N(CC(=O)Nc2ccc3c(c2)OCCO3)S(=O)(=O)c2c(C)noc2C)cc1,-1.3,-0.72,-6,65*,-8,23
CC(=O)Nc1cc(NC(C)=O)cc(C(=O)NC(C)(C)C)c1,0.83,-0.67,7,-14,3,5
CN(C)CCNC(=O)Cn1nc(C(F)F)cc1C1CC1,-0.083,0.082,-3,-7,3,32*
COc1ccc(N2CCN(C(=O)CN(Cc3ccccc3)S(C)(=O)=O)CC2)cc1,.,0.11,0,.,-15,1
O=S(=O)(/N=C(/c1ccc(Cl)cc1)N1CCOCC1)c1ccc(Cl)cc1,.,2*,-4,.,4,-1
CCCc1cc(NCCCCO)n2c(nc3ccccc32)c1C#N,.,-0.002,35*,-5,1,2
Cc1ccc(NS(=O)(=O)c2cc(C(=O)NCCSc3ccc(C)cc3)ccc2C)cc1,.,-0.24,-9,.,-14,36*
COC(=O)C1=C(C)N=C2SC(C)C(=O)N2C1c1cccs1 (stereo not drawn),.,1.2,17,16,1,6
O=C(c1ccccc1)c1cccc(NC(=O)c2ccco2)c1,-0.48,0.88,-4,32,2,38*
CCOC(=O)N1CCN(c2ncnc3c2oc2nc(C(C)C)c4c(c23)CCC4)CC1,-1.8,-0.3,9,36,-5,4
CCC(C)[C@@H](NC(=O)OC(C)(C)C)c1nnc(S(=O)(=O)Cc2cccc(C)c2)o1 (stereo partly drawn),.,-1,15,-7,4,52*
Cc1c(C(=O)N2CCOCC2)sc2nc(-c3ccccc3)cn12,-0.48,.,-4,0,1,7
COc1cc(CCCN2C(=S)NC[C@@H]2c2ccccc2)cc(OC)c1OC,.,0.78,.,.,.,.
O=C(NCCc1ccc(Cl)cc1)c1cccnc1,.,-0.66,-6,.,7,10
N#Cc1cn(Cc2ccccc2)c2ccccc12,0.053,-0.43,10,71*,5,19
Cc1cc2ncn(C3CC(=O)N(C)C3=O)c2cc1C (stereo not drawn),.,0.87,5,.,-1,8
CCC1CCCCN1c1nc(-c2cccc(OC)c2O)nc2ccccc12 (stereo not drawn),.,0.35,-3,16,-8,41*
CCOc1nc(Nc2ccc(OC)cc2)nc(OCC)n1,.,-0.97,-1,.,-7,22
COc1ccc(S(=O)(=O)N2CCCC(C(=O)N3CCCCCC3)C2)cc1 (stereo not drawn),0.12,-0.021,-3,-1,5,66*
COc1ccc(C(=O)Nc2ccc(S(=O)(=O)NC(C)=O)cc2)cc1,0.17,-0.045,-8,-5,-4,36*
Cc1cc(C(F)(F)F)nn1CCCNC(=O)c1cnccn1,-0.46,-0.044,4,-1,4,20
Cc1cccc(C)c1OCC(O)CN1CCC(CN2C(=O)c3cccc4cccc(c34)C2=O)CC1 (stereo not drawn),.,1.6,3,.,-5,-4
COc1cccc(NC(=O)CN(c2ccc(C)cc2)S(=O)(=O)c2c(C)nn(C)c2C)c1,.,-0.81,6,4,-5,7
CCN1CCc2c(C#N)c(N3CCOCC3)nc(NCc3ccccc3)c2C1,0.93,-0.081,5,12,6,36*
CCOC(=O)c1sc(C)c2c1NC(c1ccc(Cl)cc1)NC2=O (stereo not drawn),.,-1.3,-3,.,3,-10

# Screening data (PubChem)
